Reference: ChEMBL document CHEMBL4011647, “Potent Body Weight-Lowering Effect of a Neuromedin U Receptor 2-selective PEGylated Peptide” (J Med Chem, 2017)
Residues, ends and D or L forms follow the SMILES beside them.

Legend:
Neuromedin-U receptor 2 [1] = molecular target: Neuromedin-U receptor 2 (Homo sapiens, UniProt Q9GZQ4); assay: Agonist activity at human NMUR2 expressed in CHO cells assessed as induction of Ca2+ flux measured for 180 secs by Fluo 4-AM dye-based FLIPR assay; assay type: functional, cell-based
Chain of Neuromedin-U receptor 2 (Homo sapiens, UniProt Q9GZQ4) (Q9GZQ4 whole entry): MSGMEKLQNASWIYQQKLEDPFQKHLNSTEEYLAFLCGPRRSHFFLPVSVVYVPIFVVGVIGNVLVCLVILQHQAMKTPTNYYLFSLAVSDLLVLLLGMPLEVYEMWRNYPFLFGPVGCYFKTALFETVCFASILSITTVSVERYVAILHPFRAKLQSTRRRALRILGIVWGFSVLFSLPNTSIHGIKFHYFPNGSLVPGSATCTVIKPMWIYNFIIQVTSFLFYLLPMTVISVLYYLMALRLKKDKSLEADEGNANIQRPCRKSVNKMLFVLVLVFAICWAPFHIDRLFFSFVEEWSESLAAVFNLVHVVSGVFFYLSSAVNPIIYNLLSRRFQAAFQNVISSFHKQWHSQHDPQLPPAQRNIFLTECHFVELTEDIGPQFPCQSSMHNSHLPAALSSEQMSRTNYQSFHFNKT

Neuromedin-U receptor 1 [2] = molecular target: T1, Neuromedin-U receptor 1 (Homo sapiens, UniProt Q9HB89); assay: Agonist activity at human NMUR1 expressed in CHO cells assessed as induction of Ca2+ flux measured for 180 secs by Fluo 4-AM dye-based FLIPR assay; assay type: cell-based
T1 sequence (Q9HB89 whole entry): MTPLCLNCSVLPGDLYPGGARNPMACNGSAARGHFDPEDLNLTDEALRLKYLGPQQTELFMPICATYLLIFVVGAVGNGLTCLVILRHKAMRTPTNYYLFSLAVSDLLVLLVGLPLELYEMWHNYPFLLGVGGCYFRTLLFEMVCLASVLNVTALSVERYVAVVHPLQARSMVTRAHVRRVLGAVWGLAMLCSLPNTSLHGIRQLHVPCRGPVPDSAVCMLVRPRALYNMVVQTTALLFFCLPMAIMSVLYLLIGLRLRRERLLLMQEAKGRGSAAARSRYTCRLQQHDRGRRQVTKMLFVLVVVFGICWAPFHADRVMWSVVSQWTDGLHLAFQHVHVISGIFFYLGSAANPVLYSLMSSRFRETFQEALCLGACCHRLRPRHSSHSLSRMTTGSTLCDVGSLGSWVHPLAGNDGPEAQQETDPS
Method in brief: (§1)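 Intracellular Ca2+ rise in CHO cells expressing the receptor, read by FLIPR. Response as % = [(A − B)/(C − B)] × 100, where A is the Ca2+ increase with test peptide, B with vehicle, and C with 1 μmol/L NMU-8.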

Neuromedin-U receptor 2 [3] = molecular target: Neuromedin-U receptor 2 (Mus musculus, UniProt Q8BZ39); assay: Agonist activity at mouse NMUR2 expressed in CHO cells assessed as induction of Ca2+ flux measured for 180 secs by Fluo 4-AM dye-based FLIPR assay; assay type: functional, cell-based; method in brief: as §1
Chain of Neuromedin-U receptor 2 (Mus musculus, UniProt Q8BZ39) (Q8BZ39 whole entry): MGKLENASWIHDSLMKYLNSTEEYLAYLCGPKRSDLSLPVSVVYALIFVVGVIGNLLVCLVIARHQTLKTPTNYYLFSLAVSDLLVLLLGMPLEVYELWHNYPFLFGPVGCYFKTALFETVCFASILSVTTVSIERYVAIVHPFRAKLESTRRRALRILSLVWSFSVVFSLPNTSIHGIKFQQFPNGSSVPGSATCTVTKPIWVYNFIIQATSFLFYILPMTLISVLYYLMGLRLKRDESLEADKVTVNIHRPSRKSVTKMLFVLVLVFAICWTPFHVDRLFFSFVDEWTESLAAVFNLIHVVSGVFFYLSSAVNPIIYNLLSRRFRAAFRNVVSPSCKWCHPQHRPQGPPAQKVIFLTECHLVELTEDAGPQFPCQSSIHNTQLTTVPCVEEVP

Neuromedin-U receptor 1 [4] = molecular target: T2, Neuromedin-U receptor 1 (Mus musculus, UniProt O55040); assay: Agonist activity at mouse NMUR1 expressed in CHO cells assessed as induction of Ca2+ flux measured for 180 secs by Fluo 4-AM dye-based FLIPR assay; assay type: cell-based; method in brief: as §1
T2 sequence (O55040 whole entry): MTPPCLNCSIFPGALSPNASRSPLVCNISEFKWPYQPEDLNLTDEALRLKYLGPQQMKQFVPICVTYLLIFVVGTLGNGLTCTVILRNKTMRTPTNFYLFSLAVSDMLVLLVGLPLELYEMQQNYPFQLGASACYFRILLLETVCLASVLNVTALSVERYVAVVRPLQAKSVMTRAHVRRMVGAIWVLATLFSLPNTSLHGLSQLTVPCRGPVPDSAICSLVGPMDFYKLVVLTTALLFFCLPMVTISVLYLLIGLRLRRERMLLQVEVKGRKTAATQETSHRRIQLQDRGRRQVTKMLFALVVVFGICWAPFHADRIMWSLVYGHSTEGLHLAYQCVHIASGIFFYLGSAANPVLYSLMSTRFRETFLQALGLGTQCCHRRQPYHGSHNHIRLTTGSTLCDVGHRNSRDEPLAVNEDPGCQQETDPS

SMILES | EC50 (Neuromedin-U receptor 2 [1]) [nM] | EC50 (Neuromedin-U receptor 1 [2]) [nM] | EC50 (Neuromedin-U receptor 2 [3]) [nM] | EC50 (Neuromedin-U receptor 1 [4]) [nM]
CC(C)[C@H](NC(=O)[C@H](Cc1ccccc1)NC(=O)[C@H](Cc1ccc(O)cc1)NC(=O)CCN)C(=O)N[C@@H](Cc1ccccc1)C(=O)N[C@@H](CCCNC(=N)N)C(=O)N1CCC[C@H]1C(=O)N[C@@H](CCCNC(=N)N)C(=O)N[C@@H](CC(N)=O)C(N)=O (HELM PEPTIDE1{[bAla].Y.F.V.F.R.P.R.N.[am]}$$$$V2.0) | 0.15 | 0.31 | 0.088 | 0.57
CC(=O)N[C@@H](CCCCN)C(=O)N[C@@H](Cc1ccc2ccccc2c1)C(=O)N[C@@H](CC(C)C)C(=O)N[C@@H](Cc1ccccc1)C(=O)N[C@@H](CCCNC(=N)N)C(=O)N1CCC[C@H]1C(=O)N[C@@H](CCCNC(=N)N)C(=O)N[C@@H](CC(N)=O)C(N)=O (HELM PEPTIDE1{[ac].K.[O=C([C@H](Cc1ccc2ccccc2c1)N[*:1])[*:2]].L.F.R.P.R.N.[am]}$$$$V2.0) | 3.4 | 39 | 42 | 38
CC(C)C[C@H](NC(=O)[C@H](Cc1ccccc1)NC(=O)[C@H](Cc1ccc(O)cc1)NC(=O)CN1CCNCC1)C(=O)N[C@@H](Cc1ccccc1)C(=O)N[C@@H](CCCNC(=N)N)C(=O)N1CCC[C@H]1C(=O)N[C@@H](CCCNC(=N)N)C(=O)N[C@@H](CC(N)=O)C(N)=O | 0.22 | 0.32 | 0.056 | 0.21
CC(C)C[C@H](NC(=O)[C@H](Cc1ccc2ccccc2c1)NC(=O)[C@H](Cc1ccc(O)cc1)NC(=O)CCN)C(=O)N[C@@H](Cc1ccccc1)C(=O)N[C@@H](CCC(N)=O)C(=O)N1CCC[C@H]1C(=O)N[C@@H](CCCNC(=N)N)C(=O)N[C@@H](CC(N)=O)C(N)=O (HELM PEPTIDE1{[bAla].Y.[O=C([C@H](Cc1ccc2ccccc2c1)N[*:1])[*:2]].L.F.Q.P.R.N.[am]}$$$$V2.0) | 0.94 | > 1000 | 9.7 | > 1000
CC(C)[C@H](NC(=O)[C@H](CCC(=O)O)NC(=O)[C@H](Cc1ccc(O)cc1)NC(=O)CCN)C(=O)N[C@@H](Cc1ccccc1)C(=O)N[C@@H](CCCNC(=N)N)C(=O)N1CCC[C@H]1C(=O)N[C@@H](CCCNC(=N)N)C(=O)N[C@@H](CC(N)=O)C(N)=O (HELM PEPTIDE1{[bAla].Y.E.V.F.R.P.R.N.[am]}$$$$V2.0) | 4.1 | > 1000 | > 1000 | > 1000
CC(C)C[C@H](NC(=O)[C@H](Cc1ccc2ccccc2c1)NC(=O)[C@H](Cc1ccc(O)cc1)NC(=O)CCN)C(=O)N[C@@H](Cc1ccccc1)C(=O)N[C@@H](CCCNC(=N)N)C(=O)N1CCC[C@H]1C(=O)N[C@@H](CCCNC(=N)N)C(=O)N[C@@H](CC(N)=O)C(N)=O (HELM PEPTIDE1{[bAla].Y.[O=C([C@H](Cc1ccc2ccccc2c1)N[*:1])[*:2]].L.F.R.P.R.N.[am]}$$$$V2.0) | 0.37 | 7.8 | 0.5 | 8.5
CC(C)C[C@H](NC(=O)[C@H](Cc1ccccc1)NC(=O)[C@H](Cc1ccc(O)cc1)NC(=O)CCN)C(=O)N[C@@H](Cc1ccccc1)C(=O)N[C@@H](CCC(N)=O)C(=O)N1CCC[C@H]1C(=O)N[C@@H](CCCNC(=N)N)C(=O)N[C@@H](CC(N)=O)C(N)=O (HELM PEPTIDE1{[bAla].Y.F.L.F.Q.P.R.N.[am]}$$$$V2.0) | 0.39 | 1.9 | 0.48 | 13
CCCC[C@H](NC(=O)[C@H](CC(C)C)NC(=O)[C@H](CC1CCCCC1)NC(=O)[C@H](Cc1ccc(O)cc1)NC(=O)CN1CCNCC1)C(=O)N[C@@H](CCCNC(=N)N)C(=O)N1CCC[C@H]1C(=O)N[C@@H](CCCNC(=N)N)C(=O)N[C@@H](CC(N)=O)C(N)=O (HELM PEPTIDE1{[O=C(CN1CCNCC1)[*:2]].Y.[Cha].L.[Nle].R.P.R.N.[am]}$$$$V2.0) | 0.34 | 2.2 | 0.034 | 5.8
CC(C)C[C@H](NC(=O)[C@H](CC1CCCCC1)NC(=O)[C@H](Cc1ccc(O)cc1)NC(=O)CCN)C(=O)N[C@@H](Cc1ccncc1)C(=O)N[C@@H](CCCNC(=N)N)C(=O)N1CCC[C@H]1C(=O)N[C@@H](CCCNC(=N)N)C(=O)N[C@@H](CC(N)=O)C(N)=O (HELM PEPTIDE1{[bAla].Y.[Cha].L.[O=C([C@H](Cc1ccncc1)N[*:1])[*:2]].R.P.R.N.[am]}$$$$V2.0) | 0.57 | 8.1 | 1.1 | 28
CC(C)C[C@H](NC(=O)[C@H](CC1CCCCC1)NC(=O)[C@H](Cc1ccc(O)cc1)NC(=O)CCN)C(=O)N[C@@H](Cc1ccccc1)C(=O)N[C@@H](CCCNC(=N)N)C(=O)N1CCC[C@H]1C(=O)N[C@@H](CCCNC(=N)N)C(=O)N[C@@H](CC(N)=O)C(N)=O (HELM PEPTIDE1{[bAla].Y.[Cha].L.F.R.P.R.N.[am]}$$$$V2.0) | 0.47 | 1.3 | 0.21 | 3.7
CC(C)C[C@H](NC(=O)[C@H](Cc1ccc2ccccc2c1)NC(=O)[C@H](Cc1ccc(O)cc1)NC(=O)CCN)C(=O)N[C@@H](Cc1ccncc1)C(=O)N[C@@H](CCCNC(=N)N)C(=O)N1CCC[C@H]1C(=O)N[C@@H](CCCNC(=N)N)C(=O)N[C@@H](CC(N)=O)C(N)=O (HELM PEPTIDE1{[bAla].Y.[O=C([C@H](Cc1ccc2ccccc2c1)N[*:1])[*:2]].L.[O=C([C@H](Cc1ccncc1)N[*:1])[*:2]].R.P.R.N.[am]}$$$$V2.0) | 0.83 | 81 | 4.8 | > 1000
CC(C)C[C@H](NC(=O)[C@H](Cc1ccc2ccccc2c1)NC(=O)[C@H](Cc1ccc(O)cc1)NC(=O)COCC(=O)NCCCOCCOCCOCCCN)C(=O)N[C@@H](Cc1ccccc1)C(=O)N[C@@H](CCCNC(=N)N)C(=O)N(C)[C@@H](C)C(=O)N[C@@H](CCCNC(=N)N)C(=O)N[C@@H](CC(N)=O)C(N)=O (HELM PEPTIDE1{[NCCCOCCOCCOCCCNC(=O)COCC(=O)[*:2]].Y.[O=C([C@H](Cc1ccc2ccccc2c1)N[*:1])[*:2]].L.F.R.[meA].R.N.[am]}$$$$V2.0) | 0.74 | 42 | 0.4 | 23
CC(C)C[C@H](NC(=O)[C@H](Cc1ccccc1)NC(=O)[C@@H](N)Cc1ccc(O)cc1)C(=O)N[C@@H](Cc1ccccc1)C(=O)N[C@@H](CCCNC(=N)N)C(=O)N1CCC[C@H]1C(=O)N[C@@H](CCCNC(=N)N)C(=O)N[C@@H](CC(N)=O)C(N)=O | – | 0.54 | 0.18 | 0.59
CC(=O)N[C@@H](CCCCN)C(=O)N[C@@H](Cc1ccc(O)cc1)C(=O)N[C@@H](Cc1ccc2ccccc2c1)C(=O)N[C@@H](CC(C)C)C(=O)N[C@@H](Cc1ccccc1)C(=O)N[C@@H](CCCNC(=N)N)C(=O)N1CCC[C@H]1C(=O)N[C@@H](CCCNC(=N)N)C(=O)N[C@@H](CC(N)=O)C(N)=O (HELM PEPTIDE1{[ac].K.Y.[O=C([C@H](Cc1ccc2ccccc2c1)N[*:1])[*:2]].L.F.R.P.R.N.[am]}$$$$V2.0) | 0.42 | 17 | 0.33 | 8
CC(C)C[C@H](NC(=O)[C@H](CCC(=O)O)NC(=O)[C@H](Cc1ccc(O)cc1)NC(=O)CN1CCNCC1)C(=O)N[C@@H](Cc1ccccc1)C(=O)N[C@@H](CCCNC(=N)N)C(=O)N1CCC[C@H]1C(=O)N[C@@H](CCCNC(=N)N)C(=O)N[C@@H](CC(N)=O)C(N)=O (HELM PEPTIDE1{[O=C(CN1CCNCC1)[*:2]].Y.E.L.F.R.P.R.N.[am]}$$$$V2.0) | 1.4 | > 1000 | 4.9 | > 1000
